The source of these data is ChEMBL document CHEMBL1128448, “Synthesis and antifungal activity of new azole derivatives containing an N-acylmorpholine ring” (1995).

Assay [1] relates to Candida tropicalis. The experiment in a line: In vitro evaluation of minimum inhibitory concentration against Candida tropicalis 2.11. The format is functional. The method in brief: (§1)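 Stocks are 800 μg/mL in 50% ethanol. Each plate gets 10 μL of inoculum at 10^5 cfu/mL. Incubation at 25 °C, 48 h for yeasts and 120 h for dermatophytes and molds. Organisms are ATCC strains or clinical isolates.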

For assay [2], the system named is Microsporum canis. Description: In vitro evaluation of minimum inhibitory concentration against Microsporum canis 47. The format is functional. In a few lines:
as §1

For assay [3], the system named is Mus sp. Description: In vivo evaluation of % survival rate after peroral administration on 9th day at dose 1 mg/kg. The format is functional. The settings on record: for Survival: route oral, 1 mg/kg.
Assay [4] deals with Mus sp. The experiment in a line: In vivo evaluation of % survival rate after peroral administration on 3rd day at dose 2.5 mg/kg. The format is functional. The settings on record: for survival at 2.5 mg/kg: Mus sp., po.
Assay [5] deals with Nannizzia gypsea. The experiment in a line: In vitro evaluation of minimum inhibitory concentration against Microsporum gypseum 22. In kind it is functional. The method in brief:
as §1

In assay [6] the test system is Trichophyton benhamiae. Description: In vitro evaluation of minimum inhibitory concentration against Trichophyton mentagrophytes 23. In kind it is functional, Arthroderma benhamiae. In a few lines:
as §1

The subject of assay [7] is Candida albicans. The experiment in a line: In vitro evaluation of minimum inhibitory concentration against Candida albicans 76. The format is functional. The method in brief:
as §1

The subject of assay [8] is Candida parapsilosis. Description: In vitro evaluation of minimum inhibitory concentration against Candida parapsilosis 61. The format is functional. In a few lines:
as §1

For assay [9], the system named is Mus sp. The experiment in a line: In vivo evaluation of % survival rate after peroral administration on 5th day at dose 1 mg/kg. The format is functional. The settings on record: for Survival: route oral, 1 mg/kg.
Assay [10] deals with Mus sp. The experiment in a line: In vivo evaluation of % survival rate after peroral administration on 9th day at dose 2.5 mg/kg. The format is functional. The settings on record: for survival at 2.5 mg/kg: Mus sp., po.
The subject of assay [11] is Pichia kudriavzevii. Description: In vitro evaluation of minimum inhibitory concentration against Candida krusei 70. In kind it is functional. In a few lines: as §1
Assay [12] has as its system Trichophyton rubrum. Description: In vitro evaluation of minimum inhibitory concentration against Trichophyton rubrum 90. In kind it is functional. In a few lines:
as §1

The test system of assay [13] is Candida albicans. The experiment in a line: In vivo evaluation of minimum inhibitory concentration against Candida albicans 60. The format is functional. The method in brief:
(§2)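 Broth macrodilution MIC following NCCLS M27-P, in RPMI-1640 buffered with 0.165 M MOPS. Fluconazole was dissolved in water and other drugs in DMSO. C. parapsilosis ATCC 22019 served as the reference strain in every run. MIC was the lowest concentration giving turbidity at or below the 80% inhibition standard.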

Assay [14] relates to Kluyveromyces marxianus. Description: In vitro evaluation of minimum inhibitory concentration against Candida pseudotropicalis 13. The format is functional. The method in brief:
as §1

Assay [15] has as its system Mus sp. The experiment in a line: In vivo evaluation of % survival rate after peroral administration on 5th day at dose 2.5 mg/kg. The settings on record: for survival at 2.5 mg/kg: Mus sp., po. In kind it is functional.
The test system of assay [16] is Rhodotorula mucilaginosa. Description: In vitro evaluation of minimum inhibitory concentration against Rhodotorula rubra 16. The format is functional. In a few lines:
as §1

Assay [17] concerns Meyerozyma guilliermondii. The experiment in a line: In vitro evaluation of minimum inhibitory concentration against Candida guilliermondii 26. In kind it is functional. The method in brief:
as §1

For assay [18], the system named is Mus sp. The experiment in a line: In vivo evaluation of % survival rate after peroral administration on 7th day at dose 2.5 mg/kg. The settings on record: for survival at 2.5 mg/kg: Mus sp., po. The format is functional.
Assay [19] relates to Mus sp. The experiment in a line: In vivo evaluation of % survival rate after peroral administration on 3rd day at dose 1 mg/kg. The format is functional. The settings on record: for Survival: route oral, 1 mg/kg.
Assay [20] deals with Mus sp. The experiment in a line: In vivo evaluation of % survival rate after peroral administration on 7th day at dose 1 mg/kg. The format is functional. The settings on record: for Survival: route oral, 1 mg/kg.
Assay [21] deals with Aspergillus flavus. Description: In vitro evaluation of minimum inhibitory concentration against Aspergillus flavus 19. In kind it is functional. The settings on record: Aspergillus flavus; read-out: MIC. The method in brief: as §1
Assay [22] relates to Aspergillus fumigatus. The experiment in a line: In vitro evaluation of minimum inhibitory concentration against Aspergillus fumigatus 33. In kind it is functional. The settings on record: Aspergillus fumigatus; read-out: MIC. In a few lines:
as §1

Assay [23] has as its system Aspergillus niger. The experiment in a line: In vitro evaluation of minimum inhibitory concentration against Aspergillus niger 18. The settings on record: Aspergillus niger; read-out: MIC. The format is functional. The method in brief:
as §1

Assay [24] has as its system Nakaseomyces glabratus. Description: In vitro evaluation of minimum inhibitory concentration against Torulopsis glabrata 78. In kind it is functional. The settings on record: Nakaseomyces glabratus; read-out: MIC. The method in brief:
as §1

Assay [25] deals with Candida albicans. Description: In vivo evaluation of minimum inhibitory concentration against Candida albicans 406. The format is functional. In a few lines: as §2
The mark [26] stands for this setting: Candida tropicalis, read-out: MIC.
[27] abbreviates: Microsporum canis, read-out: MIC.
[28] abbreviates: Nannizzia gypsea, read-out: MIC.
[29] abbreviates: Trichophyton benhamiae, read-out: MIC.
Setting [30] is: Candida albicans, read-out: MIC.
Setting [31] is: Lodderomyces parapsilosis, read-out: MIC.
Where [32] appears, read: Pichia kudriavzevii, read-out: MIC.
Setting [33] is: Trichophyton rubrum, read-out: MIC.
[34] abbreviates: Kluyveromyces marxianus, read-out: MIC.
The mark [35] stands for this setting: Rhodotorula mucilaginosa, read-out: MIC.
Setting [36] is: Meyerozyma guilliermondii, read-out: MIC.

Values after ≈ are worked out from the molar mass of the structure shown. Bounds are passed on as bounds.

Take `C[C@H]1N(C(=O)c2ccc(C(F)(F)F)cc2)CCO[C@@]1(Cn1cncn1)c1ccc(F)cc1F` (racemic): the MIC in [1] stood at 80 µg/mL (≈ 172 µM); in assay [2], 40 µg/mL (≈ 85.8 µM); in [5] it was 40 µg/mL (≈ 85.8 µM); in assay [6], 80 µg/mL (≈ 172 µM); in [7], 80 µg/mL (≈ 172 µM); in [8] it was 40 µg/mL (≈ 85.8 µM). Moreover, the MIC in assay [11] is 80 µg/mL (≈ 172 µM); in assay [12] it was 20 µg/mL (≈ 42.9 µM); in [13], 1.25 µg/mL (≈ 2.68 µM); in assay [14] it was 5 µg/mL (≈ 10.7 µM); in [16], 40 µg/mL (≈ 85.8 µM); in [17], 80 µg/mL (≈ 172 µM). Besides, the Survival in assay [3] is recorded as 0%; in [4] (route oral, 2.5 mg/kg), 100%; in [9], 70%; in [10] (route oral, 2.5 mg/kg) it was 90%; in [15] (route oral, 2.5 mg/kg) it was 100%; in assay [18] (route oral, 2.5 mg/kg) it was 90%. Further, the Survival in [19] was 80%; in assay [20], 10%.
For the molecule `C[C@H]1N(C(=O)c2ccc(C(F)(F)F)cc2)C[C@H](O)O[C@@]1(Cn1cncn1)c1ccc(Cl)cc1Cl` (racemic), the minimum inhibitory concentration (MIC) came out at 20 µg/mL (≈ 38.8 µM) in assay [1] (setting [26]); 40 µg/mL (≈ 77.6 µM) in assay [2] (setting [27]); 40 µg/mL (≈ 77.6 µM) in assay [5] (setting [28]); 40 µg/mL (≈ 77.6 µM) in [6] (setting [29]); 5 µg/mL (≈ 9.7 µM) in [7] (setting [30]); 20 µg/mL (≈ 38.8 µM) in [21]. The MIC in assay [8] (setting [31]) was determined as 2.5 µg/mL (≈ 4.85 µM); in assay [22], 20 µg/mL (≈ 38.8 µM); in assay [11] (setting [32]) it was 10 µg/mL (≈ 19.4 µM); in assay [12] (setting [33]), 40 µg/mL (≈ 77.6 µM); in [13] (setting [30]), 1.25 µg/mL (≈ 2.43 µM); in assay [14] (setting [34]), 0.15 µg/mL (≈ 0.291 µM). Moreover, the MIC in assay [23] was above 80 µg/mL; in assay [24], 20 µg/mL (≈ 38.8 µM); in [25] (setting [30]), 0.63 µg/mL (≈ 1.22 µM); in assay [16] (setting [35]) it was 2.5 µg/mL (≈ 4.85 µM); in assay [17] (setting [36]), 5 µg/mL (≈ 9.7 µM). Further, the survival at 1 mg/kg stood at 70% in assay [3] (Mus sp., po); 100% in assay [9] (Mus sp., po); 100% in assay [19] (Mus sp., po); 90% in assay [20] (Mus sp., po). Further, the survival at 2.5 mg/kg in assay [4], in assay [10], in assay [15] and in [18] was 100% throughout.
As for `C[C@H]1N(C(=O)c2ccccc2)CCO[C@@]1(Cn1cncn1)c1ccccc1` (racemic), the MIC in [1] (setting [26]), in assay [2] (setting [27]), in assay [5] (setting [28]), in [6] (setting [29]), in [7] (setting [30]) and in assay [21] was above 80 µg/mL each time. The MIC in [8] (setting [31]), in assay [22], in assay [11] (setting [32]), in assay [12] (setting [33]), in [13] (setting [30]) and in [14] (setting [34]) was above 80 µg/mL in each case. The MIC in [23], in assay [24], in assay [25] (setting [30]), in assay [16] (setting [35]) and in assay [17] (setting [36]) was above 80 µg/mL throughout. The survival at 2.5 mg/kg in assay [4] worked out at 40%; in assay [10] it was 0%; in assay [15] it was 0%; in assay [18], 0%.
Consider `C[C@H]1N(C(=O)c2ccc(C(F)(F)F)cc2)C[C@H](O)O[C@@]1(Cn1cncn1)c1ccc(F)cc1F` (racemic), for which the MIC is above 80 µg/mL in assay [1] (setting [26]); 80 µg/mL (≈ 166 µM) in assay [2]; above 80 µg/mL in assay [7]; 80 µg/mL (≈ 166 µM) in [8]; above 80 µg/mL in assay [12]; 10 µg/mL (≈ 20.7 µM) in [13]. In addition, the MIC in assay [14] is 10 µg/mL (≈ 20.7 µM); in assay [24] it was above 80 µg/mL; in assay [25] it was 2.5 µg/mL (≈ 5.18 µM); in assay [16] (setting [35]) it was above 80 µg/mL; in [17] it was above 80 µg/mL. The Survival in [3] was 25%; in [9] it was 85%; in [19], 85%; in assay [20] it was 55%. Besides, the survival at 2.5 mg/kg in assay [4], in [10], in assay [15] and in assay [18] was 100% throughout.

In general, MIC refers to the lowest concentration found to suppress growth.
